Results collected from several papers.

| SMILES | target or system | observed | method | concentration | notes | quantity | result |
| --- | --- | --- | --- | --- | --- | --- | --- |
| COc1cc(C=Cc2cc(-c3ccccc3)nc(O)n2)ccc1O | – | DPPH scavenging | – | 12.5 µg/mL | – | inhibition | 38.3% |
| CNC(=O)c1cc(Oc2ccc(NC(=O)Nc3ccc(Cl)c(C(F)(F)F)c3)cc2)ccn1 | Salmonella | microbial growth | – | – | clinical isolate | MIC | > 100 µM |
| O=S(=O)(Nc1nccs1)c1ccc(N=NN(O)c2ccccc2)cc1 | – | DPPH scavenging | absorbance | 20 µg/mL | – | inhibition | 24.1% |
| O=C1O[C@H]([C@@H](O)CO)C(O)=C1O | – | DPPH scavenging | – | 100 µg/mL | – | inhibition | 81.3% |
| Cc1cccc(N(O)N=Nc2ccc(S(=O)(=O)Nc3cc(C)on3)cc2)c1 | – | DPPH scavenging | absorbance | 180 µg/mL | – | inhibition | 34.7% |
| COc1cc(C=CC(=O)CC(c2ccc(N(C)C)cc2)n2ccnc2)ccc1O (stereo not drawn) | – | DPPH scavenging | – | 12.5 µg/mL | – | inhibition | 42.7% |
| Oc1ccc(Br)cc1C=NCCN1CCOCC1 | – | DPPH scavenging | absorbance | 80 µM | – | inhibition | 17.4% |
| COc1cc(-c2ccc(-c3ccc(C(=N)N)nc3)s2)cc(OC)c1OC | NCI/ADR-RES | cell growth or viability | SRB | – | – | GI50 | 5.2 µM |
| CCN(O)N=Nc1ccc(S(=O)(=O)Nc2onc(C)c2C)cc1 | – | DPPH scavenging | absorbance | 120 µg/mL | – | inhibition | 22.5% |
| COc1cc(C=Cc2cc(-c3ccc(N(C)C)cc3)nc(O)n2)ccc1O | – | DPPH scavenging | – | 100 µg/mL | – | inhibition | 71.7% |
| CCCN(O)N=Nc1ccc(S(=O)(=O)Nc2cc(C)on2)cc1 | – | DPPH scavenging | absorbance | 300 µg/mL | – | inhibition | 27.6% |
| O=C1O[C@H]([C@@H](O)CO)C(O)=C1O | – | DPPH scavenging | absorbance | 160 µM | – | inhibition | 70.9% |
